Reference: ChEMBL document CHEMBL4261657, “Discovery of Clinical Candidate 2-(4-(2-((1 H-Benzo[ d]imidazol-2-yl)thio)ethyl)piperazin-1-yl)- N-(6-methyl-2,4-bis(methylthio)pyridin-3-yl)acetamide Hydrochloride [K-604], an Aqueous-Soluble Acyl-CoA:Cholesterol O-Acyltransferase-1 Inhibitor” (J Med Chem, 2018)
One block for each compound: values may come before it. Calls of active or inactive are those of the source. The calls are words filed in the database; no cut-off is given here.

What was measured:
[1] = Inhibition of ACAT in arterial homogenates isolated from 1% cholesterol fed New Zealand White rabbit assessed as reduction in cholesteryl oleate formation incubated for 5 mins in presence of [14C]-oleoyl-CoA and BSA complex by TLC method; format: tissue-based, Oryctolagus cuniculus
[2] = Inhibition of ACAT in New Zealand White rabbit intestinal microsomes assessed as reduction in cholesteryl oleate formation incubated for 3 mins in presence of [14C]-oleoyl-CoA and BSA complex by TLC method; parameters: species or system Oryctolagus cuniculus, Intestine
[3] = Aqueous solubility of the compound at pH 1.2; format: physicochemical; conditions: aqueous solution
[4] = Tmax in Sprague-Dawley rat at 30 mg/kg, po by LC/MS analysis; format: ADME, organism-based; conditions: in vivo
How it was run: (§1)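 Nonfasted male Sprague-Dawley rats (8 weeks old, n = 3) were given a single oral dose of 30 mg/kg in 0.05 N HCl solution. Heparin plasma was drawn from the forearm vein at 0.5, 1, 2, 4, 6 and 8 h. Samples were basified with NH4OH, spiked with internal standard, extracted with i-PrOH/n-hexane 5:95 and quantified by positive-ion ESI LC/MS on an RP8 column at 40 °C.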

[5] = Cmax in Sprague-Dawley rat at 30 mg/kg, po by LC/MS analysis; format: ADME, organism-based; parameters: dose 30 mg/kg, route oral; conditions: in vivo; how it was run: as §1
[6] = Half life in Sprague-Dawley rat at 30 mg/kg, po by LC/MS analysis; format: ADME, organism-based; conditions: in vivo; how it was run: as §1
[7] = AUC (0 to infinity) in Sprague-Dawley rat at 30 mg/kg, po by LC/MS analysis; format: ADME, organism-based; parameters: dose 30 mg/kg, route oral, time infinity; conditions: in vivo; how it was run: as §1
Hamster [8] = test: Antiatherosclerotic activity in Bio F1B hamster model of diet-induced atherosclerosis assessed as reduction in lipid accumulation areas in aortic arch at 3 mg/kg/day added to chow pellets by oil red O staining based assay relative to control; format: functional, Cricetinae; parameters: scale not given: the % may be the effect or the level left
How it was run: (§2)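 Male Bio F1B hamsters (8 weeks old) were fed CE-2 chow with 0.3% cholesterol and 10% coconut oil for 10 weeks, with compound mixed into the chow (n=7 per dose; reference group n=6). Plasma TC was measured by enzymatic kit. Aorta was perfusion-fixed with 4% paraformaldehyde under pentobarbital anaesthesia, opened and stained with oil red O, and lipid area was measured by image analysis. Results are % of control ± SD, analysed by Dunnett's test.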

Hamster [9] = test: Antiatherosclerotic activity in Bio F1B hamster model of diet-induced atherosclerosis assessed as reduction in lipid accumulation areas in aortic arch at 10 mg/kg/day added to chow pellets by oil red O staining based assay relative to control; format: functional, Cricetinae; parameters: scale not given: the % may be the effect or the level left; how it was run: as §2
Hamster [10] = test: Antiatherosclerotic activity in Bio F1B hamster model of diet-induced atherosclerosis assessed as reduction in CE to FC ratio in liver at 1 to 30 mg/kg/day added to chow pellets; format: functional, organism-based; conditions: Cricetinae
Hamster [11] = test: Toxicity in Bio F1B hamster model of diet-induced atherosclerosis assessed as reduction in CE to FC ratio in adrenal gland at 1 to 30 mg/kg/day added to chow pellets; format: organism-based; conditions: cricetinae, in vivo, po
Salmonella typhimurium [12] = test: Genotoxicity in Salmonella typhimurium TA98 by Ames test; format: toxicity, organism-based; conditions: salmonella enterica subsp. enterica serovar typhimurium
Salmonella typhimurium [13] = test: Genotoxicity in Salmonella typhimurium TA100 by Ames test; format: toxicity, organism-based; conditions: salmonella enterica subsp. enterica serovar typhimurium
Salmonella typhimurium [14] = test: Genotoxicity in Salmonella typhimurium TA1537 by Ames test; format: toxicity, organism-based; conditions: salmonella enterica subsp. enterica serovar typhimurium
Salmonella typhimurium [15] = test: Genotoxicity in Salmonella typhimurium TA1535 by Ames test; format: toxicity, organism-based; conditions: salmonella enterica subsp. enterica serovar typhimurium
Escherichia coli = test: Genotoxicity in Escherichia coli […] by Ames test; format: toxicity, organism-based
[16] = Fraction unbound in New Zealand White rabbit plasma at 200 ng/mL by HPLC-MS/MS analysis; format: ADME, cell-free, Oryctolagus cuniculus
[17] = Tmax in non-fasted Beagle dog at 10 mg/kg, po by LC/MS analysis; format: ADME, organism-based, Canis lupus familiaris; conditions: in vivo
How it was run: (§3)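 Male beagle dogs (n = 4), single oral dose of 10 mg/kg, given fasted or nonfasted; the Experimental section states the vehicle was 0.05 N HCl solution, while the table footnote states capsules. Foreleg vein blood was taken at 0.5, 1, 2, 4, 6 and 8 h. Plasma was extracted with i-PrOH/n-hexane (5:95) after NH4OH and internal standard were added, then measured by LC/MS (ESI positive, RP8 column). Values are means ± SD.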

[18] = Tmax in fasted Beagle dog at 10 mg/kg, po by LC/MS analysis; format: ADME, organism-based, Canis lupus familiaris; conditions: in vivo; how it was run: as §3
[19] = Cmax in non-fasted Beagle dog at 10 mg/kg, po by LC/MS analysis; format: ADME, organism-based, Canis lupus familiaris; parameters: dose 10 mg/kg, route oral; conditions: in vivo; how it was run: as §3
[20] = Cmax in fasted Beagle dog at 10 mg/kg, po by LC/MS analysis; format: ADME, organism-based, Canis lupus familiaris; parameters: dose 10 mg/kg, route oral; conditions: in vivo; how it was run: as §3
[21] = AUC (0 to 8 hrs) in non-fasted Beagle dog at 10 mg/kg, po by LC/MS analysis; format: ADME, organism-based, Canis lupus familiaris; parameters: dose 10 mg/kg, time < 8 hr, route oral; conditions: in vivo; how it was run: as §3
[22] = AUC (0 to 8 hrs) in fasted Beagle dog at 10 mg/kg, po by LC/MS analysis; format: ADME, organism-based, Canis lupus familiaris; parameters: time < 8 hr, dose 10 mg/kg, route oral; conditions: in vivo; how it was run: as §3
[23] = Toxicity in po dosed male Beagle dog after 4 weeks; format: organism-based, Canis lupus familiaris; conditions: in vivo
[24] = Toxicity in po dosed male monkey after 26 weeks; format: organism-based, Macaca mulatta; conditions: rhesus monkey, in vivo
[25] = Cmax in fasted Sprague-Dawley rat at 30 mg/kg, po by LC/MS analysis; format: ADME, organism-based; parameters: dose 30 mg/kg, route oral; conditions: in vivo
Hamster [26] = test: Antiatherosclerotic activity in Bio F1B hamster model of diet-induced atherosclerosis assessed as reduction in CE to FC ratio in intestine at 1 to 30 mg/kg/day added to chow pellets; format: functional, organism-based; conditions: Cricetinae
[27] = Toxicity in po dosed female Beagle dog after 4 weeks; format: organism-based, Canis lupus familiaris; conditions: in vivo
[28] = Toxicity in po dosed female monkey after 26 weeks; format: organism-based, Macaca mulatta; conditions: rhesus monkey, in vivo
[29] = Cmax in monkey; format: ADME, organism-based, Macaca mulatta; conditions: rhesus monkey, in vivo
[30] = AUC in monkey; format: ADME, organism-based, Macaca mulatta; conditions: rhesus monkey, in vivo
[31] = Lipophilicity, log P of the compound at pH 6.8; format: physicochemical; conditions: buffer
Oryctolagus cuniculus = species on record: Oryctolagus cuniculus; conditions: New Zealand White
Hamster [32] = test: Antiatherosclerotic activity in Bio F1B hamster model of diet-induced atherosclerosis assessed as reduction in CE to FC ratio in liver at 0.3 to 10 mg/kg/day added to chow pellets; format: functional, organism-based; conditions: Cricetinae
Hamster [33] = test: Toxicity in Bio F1B hamster model of diet-induced atherosclerosis assessed as reduction in CE to FC ratio in adrenal gland at 0.3 to 10 mg/kg/day added to chow pellets; format: organism-based; conditions: cricetinae, in vivo, po
Hamster [34] = test: Antiatherosclerotic activity in Bio F1B hamster model of diet-induced atherosclerosis assessed as reduction in lipid accumulation areas in aortic arch at 0.3 to 10 mg/kg/day added to chow pellets by oil red O staining based assay relative to control; format: functional, organism-based; conditions: Cricetinae; how it was run: as §2
Hamster [35] = test: Antiatherosclerotic activity in Bio F1B hamster model of diet-induced atherosclerosis assessed as reduction in total plasma cholesterol at 0.3 to 10 mg/kg/day added to chow pellets relative to control; format: functional, organism-based; conditions: Cricetinae; how it was run: as §2
Hamster [36] = test: Antiatherosclerotic activity in Bio F1B hamster model of diet-induced atherosclerosis assessed as reduction in CE to FC ratio in intestine at 0.3 to 10 mg/kg/day added to chow pellets; format: functional, organism-based; conditions: Cricetinae
[37] = Toxicity in rabbit; format: organism-based, Oryctolagus cuniculus; conditions: in vivo
How it was run: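 Preliminary adrenal toxicity test in male rabbits (four per group) given a single intravenous injection. Adrenal glands were examined 24 h after dosing for necrosis of zona fasciculata cells. The read-out was the number of animals affected per group. PD-132301-2 served as the positive control.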

Hamster [38] = test: Antiatherosclerotic activity in cholesterol fed F1B hamster model of diet-induced atherosclerosis assessed as reduction in lipid accumulation areas at 3 mg/kg; format: functional, Cricetinae, Bio F1B; parameters: scale not given: the % may be the effect or the level left
Hamster [39] = test: Antiatherosclerotic activity in cholesterol fed F1B hamster model of diet-induced atherosclerosis assessed as reduction in lipid accumulation areas at 10 mg/kg; format: functional, Cricetinae, Bio F1B; parameters: scale not given: the % may be the effect or the level left
Hamster [40] = test: Antiatherosclerotic activity in cholesterol fed F1B hamster model of diet-induced atherosclerosis assessed as reduction in lipid accumulation areas at 30 mg/kg; format: functional, Cricetinae, Bio F1B; parameters: scale not given: the % may be the effect or the level left
[41] = Solubility of the compound in 0.1N HCl; format: physicochemical
[42] = Solubility of the compound in 0.025N HCl; format: physicochemical

IC50 [1]: 84 nM | IC50 [2]: 450 nM | solubility [3]: 19000 µg/mL | Tmax [4]: 0.7 h | Cmax [5]: 192 ng/mL | half-life [6]: 2.1 h | AUC(0-inf) [7]: 594 ng·h/mL | fraction unbound at 200 ng/mL [16]: 0.027 | Tmax [17]: 2.3 h | Tmax [18]: 1 h | Cmax [19]: 1420 ng/mL | Cmax [20]: 5470 ng/mL | AUC(0-t) at 8 h [21]: 3580 ng·h/mL | AUC(0-t) at 8 h [22]: 13900 ng·h/mL | Cmax [25]: 568 ng/mL | Cmax [29]: 1000 ng/mL | AUC [30]: 3000 ng·h/mL | logD [31]: 3.3
SMILES: CSc1cc(C)nc(SC)c1NC(=O)CN1CCN(CCSc2nc3ccccc3[nH]2)CC1.Cl
Activity (Hamster [8]): 71% | Activity (Hamster [9]): 53% | Activity (Hamster [10]): Active | Activity (Hamster [11]): Non-Toxic | Activity (Salmonella typhimurium [12]): Non-Toxic | Activity (Salmonella typhimurium [13]): Non-Toxic | Activity (Salmonella typhimurium [14]): Non-Toxic | Activity (Salmonella typhimurium [15]): Non-Toxic | Activity (Escherichia coli): Non-Toxic | NOAEL at 672 h [23]: 10 mg/kg | NOAEL at 4368 h [24]: 10 mg/kg | Activity (Hamster [26]): Active | NOAEL at 672 h [27]: 10 mg/kg | NOAEL at 4368 h [28]: 10 mg/kg | fIC50 (Oryctolagus cuniculus): 2.3 nM

SMILES: CC(C)c1cc(C(C)C)c(CC(=O)NS(=O)(=O)Oc2c(C(C)C)cccc2C(C)C)c(C(C)C)c1 [AVASIMIBE]
Activity (Hamster [32]): Active | Activity (Hamster [33]): Non-Toxic | Activity (Hamster [34]): Active | Activity (Hamster [35]): Active | Activity (Hamster [36]): Active | NOAEL [37]: 5 mg/kg | Activity (Hamster [38]): 68% | Activity (Hamster [39]): 86% | Activity (Hamster [40]): 93%

solubility [41]: 6400 µg/mL
SMILES: CC(C)c1cccc(C(C)C)c1NC(=O)NCC1(Cc2ccc(N(C)C)cc2)CCCC1.Cl

solubility [42]: 10000 µg/mL
SMILES: CN(C)c1ccc(NC(=O)N(Cc2cccc(CN(C(=O)Nc3ccc(N(C)C)cc3)C3CCCCCC3)c2)C2CCCCCC2)cc1.Cl.Cl
